How the values were obtained:
Assay type in all cases: functional
[1] = In vitro percent inhibition of ConA induced T-cell proliferation at the dose 1 ug/mL
Procedure, shortened: (§1)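 Spleen cells sieved to single-cell suspension, red cells lysed with 0.16 M NH4Cl-Tris, washed, in RPMI-1640 + 10% FBS; seeded at 2.5×10^6/mL, stimulated with ConA 0.5 µg/mL, drug final 1, 10 or 100 µg/mL, triplicates; 72 h at 37 °C, [3H]thymidine 0.5 µCi for final 16 h; cpm counted; %inhibition = (control − drug)/control.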

[2] = In vitro percent inhibition of ConA induced T-cell proliferation at the dose 10 ug/mL; procedure, shortened: as §1
[3] = In vitro percent inhibition of ConA induced T-cell proliferation at the dose 100 ug/mL; procedure, shortened: as §1
[4] = target: T1, Tumor necrosis factor (Mus musculus) (UniProt P06804); assay: In vitro percent inhibition of tumor necrosis factor, alpha secreted by macrophage at the dose 1 ug/mL
T1 sequence (whole entry): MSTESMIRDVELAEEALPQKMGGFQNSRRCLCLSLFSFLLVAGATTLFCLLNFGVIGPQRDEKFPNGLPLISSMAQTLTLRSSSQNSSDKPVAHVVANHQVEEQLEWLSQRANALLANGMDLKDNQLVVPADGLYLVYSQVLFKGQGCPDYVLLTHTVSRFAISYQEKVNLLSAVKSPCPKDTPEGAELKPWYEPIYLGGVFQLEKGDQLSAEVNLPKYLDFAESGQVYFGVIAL
Procedure, shortened: (§2)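 RAW264.7 macrophages in RPMI 1640 with 10% FCS, 2 mM glutamine, gentamycin; seeded 2×10^5/mL, grown ~3 days to confluence at 37 °C, 5% CO2; LPS 10 µg/mL plus drug at final 1, 10 or 100 µg/mL for 24 h; supernatant TNF-α by ELISA; %inhibition = (control mean − drug mean)/control mean.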

[5] = target: T1, Tumor necrosis factor (Mus musculus); assay: In vitro percent inhibition of tumor necrosis factor, alpha secreted by macrophage at the dose 10 ug/mL; procedure, shortened: as §2
[6] = target: T1, Tumor necrosis factor (Mus musculus); assay: In vitro percent inhibition of tumor necrosis factor, alpha secreted by macrophage at the dose 100 ug/mL; procedure, shortened: as §2
[7] = In vitro percent inhibition of LPS induced B-cell proliferation at the dose 1 ug/mL
Procedure, shortened: (§3)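 Splenocyte single-cell suspension (red cells lysed, 0.16 M NH4Cl-Tris), RPMI-1640 + 10% FBS, 2.5×10^6/mL; LPS 10 µg/mL stimulation with drug at final 1, 10 or 100 µg/mL, triplicate wells; cultured 72 h, 37 °C, [3H]thymidine pulse 0.5 µCi last 16 h, β-counting; %inhibition = (control mean − drug mean)/control mean.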

[8] = In vitro percent inhibition of LPS induced B-cell proliferation at the dose 10 ug/mL; procedure, shortened: as §3
[9] = In vitro percent inhibition of LPS induced B-cell proliferation at the dose 100 ug/mL; procedure, shortened: as §3

| SMILES | inhibition at 1 µg/mL [1] [%] | inhibition at 10 µg/mL [2] [%] | inhibition at 100 µg/mL [3] [%] | inhibition [4] [%] | inhibition [5] [%] | inhibition [6] [%] | inhibition at 1 µg/mL [7] [%] | inhibition at 10 µg/mL [8] [%] | inhibition at 100 µg/mL [9] [%] |
| --- | --- | --- | --- | --- | --- | --- | --- | --- | --- |
| CN(C)CCNC(=O)c1cnc2ccc(Br)cc2c1O | -19.6 | 31.6 | 99.7 |  |  |  |  |  |  |
| CCN(C(=O)c1cnc2c(C)cc(C)cc2c1O)c1ccccc1 | 31.9 | 35.5 | 64.2 | 46.3 | 29.7 | 47.6 | 4.49 | 36 | 87.5 |
| O=C(NCCO)c1cnc2cc(Cl)ccc2c1O | 42.5 | 49.8 | 93.8 |  | 6.06 | 77.7 | 21.3 | 29.1 | 53.3 |
| CN(C(=O)c1cnc2cc(C(F)(F)F)ccc2c1O)c1ccccc1 | 54.7 | 4.11 | 93.6 |  | -5.45 | -3.57 | 39.8 | 6.41 | 64.9 |
| O=C(O)c1ccc2ncc(C(=O)Nc3cccc(Cl)c3)c(O)c2c1 | 87.6 | 84.8 | 73.4 |  |  |  | 78.5 | 94.3 | 94.7 |
| O=C(O)c1ccc2ncc(C(=O)Nc3ccccc3)c(O)c2c1 | 71.3 | 57.5 | 39.8 | 15.2 | 15.5 |  | 82.5 | 80.6 | 48.5 |
| O=C(Nc1ccccc1)c1cnc2cc(Cl)ccc2c1O | 16.7 | 32.6 | 22.3 | 10.5 | 10.4 | 23.1 | -2.65 | 12.3 | 27.1 |
| O=C(Nc1ccc(N(CCO)CCO)cc1)c1cnc2ccccc2c1O | 45.8 | 61 | 99.1 | 1.82 | 12.1 | 30.4 | 38 | 75.8 | 88.5 |
| COc1ccc2c(O)c(C(=O)N(C)c3ccccc3)cnc2c1 | 36.5 | 29.3 | 53.7 | 12.1 | 35.7 | 35.7 | 41.3 | 24.9 | 57.5 |
| O=C(O)c1ccc(NC(=O)c2cnc3ccccc3c2O)cc1 | 28.6 | 38.8 | -20.9 | 31.2 | 5.61 | 27.5 | -1.94 | 4.33 | 28 |
| CN(C)CCNC(=O)c1cnc2cc(Cl)ccc2c1O | 14 | 33.7 | 99.9 |  |  |  |  |  |  |
| CN(C)CC(C)(C)CNC(=O)c1cnc2cc(F)ccc2c1O | 20.8 | 37.2 | 96.3 |  |  |  |  |  |  |
| Cc1ccc2ncc(C(=O)NCCN(C)C)c(O)c2c1 | -27.5 | -11.2 | 94.9 |  |  |  |  |  |  |
| CSc1ccc2c(O)c(C(=O)N(C)c3ccccc3)cnc2c1 | 26.2 | 11.8 | 76 | 14.6 | 22.2 | 52.7 | 31.1 | 17 | 83.5 |
| CSc1ccc2c(c1)c(O)c(C(=O)N(C)c1ccccc1)c(=O)n2C | 52 | 75.3 | 79.6 | 14.7 | 11.2 | 29.7 | 13.6 | 30.3 | 37.8 |
| Cc1ccc2ncc(C(=O)N(C)c3ccccc3)c(O)c2c1 | -59.3 | -20 | -1.7 |  |  |  |  |  |  |
| CN(C(=O)c1c(O)c2ccccc2n(C)c1=O)c1ccccc1 [ROQUINIMEX] | 58.1 | 70.6 | 78.5 | 9.95 | 18.2 | 27.3 | 0 | 24.6 | 62.7 |
| CN(C(=O)c1cnc2ccccc2c1O)c1ccccc1 | -7.55 | 24.9 | -9.33 | 7.59 |  | -1.33 | 17.7 | 8.46 | 32.4 |

| SMILES | inhibition at 1 µg/mL [1] [%] | inhibition at 10 µg/mL [2] [%] | inhibition at 100 µg/mL [3] [%] | inhibition [4] [%] | inhibition [5] [%] | inhibition [6] [%] | inhibition at 1 µg/mL [7] [%] | inhibition at 10 µg/mL [8] [%] | inhibition at 100 µg/mL [9] [%] |
| --- | --- | --- | --- | --- | --- | --- | --- | --- | --- |
| CSc1cccc2c(O)c(C(=O)NCCN(C)C)cnc12 | 32 | 69.1 | 99.9 |  |  |  |  |  |  |
| CN(C)CCNC(=O)c1cnc2ccc([N+](=O)[O-])cc2c1O | 41.5 | 53.2 | 99.9 |  |  |  |  |  |  |
| CCCN(CCC)C(=O)c1cnc2cc(Cl)ccc2c1O | 42.1 | 49.5 | 51.2 | 14.7 | 18.4 | -4.03 | -3.57 | 18.1 | 12.6 |
| CN(C)CC(C)(C)CNC(=O)c1cnc2ccc(F)cc2c1O | -30.7 | 32.9 | 87.4 |  |  |  | 21.3 | 17.8 | 70.5 |
| CN(C(=O)c1cnc2cc(Cl)ccc2c1O)c1ccccc1 | -24.7 | -27.6 | 41.2 | 18.6 | 5.61 | 25.6 | -4.33 | -26.7 | 14.1 |
| CSc1ccc2c(O)c(C(=O)NCCN(C)C)cnc2c1 | 30.3 | 38.5 | 100 |  |  |  |  |  |  |
| COc1ccc2c(O)c(C(=O)NCCN(C)C)cnc2c1 | -40.7 | -15.3 | 92.8 |  |  |  |  |  |  |
| CSc1cccc2c(O)c(C(=O)N(C)c3ccccc3)cnc12 | 11.4 | 52.4 | 81.7 | 2.08 |  | -9.52 | -2.46 | 36.5 | 71.7 |
| CSc1ccc2ncc(C(=O)NCCN(C)C)c(O)c2c1 | -182 | -42.6 | 98.2 |  |  |  | -4.33 | -9.69 | 87.7 |
| CN(C(=O)c1cnc2cc(F)ccc2c1O)c1ccccc1 | -46.8 | -21.5 | 17.1 |  |  |  | 4 | 12.5 | -127 |
| CN(C)CCNC(=O)c1cnc2ccccc2c1O | -14.4 | -6.94 | 73.6 |  |  |  |  |  |  |
| COc1ccc2c(O)c(C(=O)NCC(C)(C)CN(C)C)cnc2c1 | 32.6 | 29.4 | 98.5 |  |  |  | 48.8 | 72.3 | 91.6 |
| O=C(O)c1ccc(NC(=O)c2cnc3ccc(Cl)cc3c2O)cc1 | 12.7 | 61.5 | 98.9 | 0.78 | 32.1 | -5.35 | 17.8 | 52.9 | 87 |
| CSc1ccc2ncc(C(=O)N(C)c3ccccc3)c(O)c2c1 |  | -155 | 96.3 |  |  |  | -47 | -144 | 65.6 |
| Cc1cc(C)c2ncc(C(=O)N(C)c3ccccc3)c(O)c2c1 | 1.84 | 12.9 | 47.1 |  |  |  |  |  |  |
| CN(C)CCNC(=O)c1cnc2cc(F)ccc2c1O | -24.6 | -9 | 87.2 |  |  |  |  |  |  |
| Cc1cc(C)c2ncc(C(=O)NCCN(C)C)c(O)c2c1 | 0.95 | 38.5 | 99.6 |  |  |  |  |  |  |

From ChEMBL document CHEMBL1139610, “Design, synthesis, and biological evaluation of novel 4-hydro-quinoline-3-carboxamide derivatives as an immunomodulator” (2005)
